This is a sample that favours compounds with a hit; in the whole collection about 4% have one here.
E-sel inducer: induces E-selectin expression in human endothelial cells | P16581 | HUVEC E-selectin immunofluorescence imaging; normalized: neutral wells 0, TNF-alpha wells 100 | activation, % at 7.58 µM | 0.37% of 260,000 active;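 active = mean E-selectin-positive cell signal at least 10% of the positive control, reached in at least 60% of replicates, without over 20% cell loss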
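Read-out basis: % PE-positive cells; Test system: HUVEC primary endothelial cells; Technique: immunofluorescence imaging; Dosing: single-point compound dose.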
FN deposition inh: fibronectin deposition inhibition | AH1F fibroblasts, Alexa488-fibronectin deposition fluorescence, overnight | inhibition, % at 12.6 µM | 0.086% of 350,000 active;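 active = mean inhibition across replicates of 30% or more, regardless of how many single replicates reach that level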;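 note: positive control wells lacked labelled fibronectin entirely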
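Material: AH1F fibroblast monolayer depositing Alexa488-labelled fibronectin into matrix / Amount: 10000 AH1F cells per well / Signal: fluorescence 485/525 nm / Medium: DMEM, 2% serum / Compound: single dose, pinned / Incubation: 1 h cell adhesion before compound, then overnight fibronectin incubation / Reagent: Alexa488-FN, 24 nM final / Read-out: inhibition of fibronectin deposition signal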
rRNA inh HTS: selective bacterial rRNA inhibition in E. coli; E. coli WT GFP vs humanized-ribosome RFP mutants, fluorescence, 24 h; stronger effect = lower value; DMSO median 0, no signal -100; GFP signal change (wild-type ribosome), % (concentration not given with the values); 1.6% of 350,000 active; AID 720706;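 active = significant combined selectivity score with lowered wild-type GFP, culture density cut under 30%, mutant RFP and density less affected; inactive = any of these conditions unmet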
SIRT5 block: blocks human SIRT5 desuccinylation of peptide; inhibition, % at 15 µM; Q9NXA8; Purified SirT5, succinyl-peptide AMC, trypsin-coupled fluorescence; 1.1% of 330,000 active; AID 652115; in the data active = inhibition above about 15%
Target sequence (Q9NXA8 whole entry, looked up): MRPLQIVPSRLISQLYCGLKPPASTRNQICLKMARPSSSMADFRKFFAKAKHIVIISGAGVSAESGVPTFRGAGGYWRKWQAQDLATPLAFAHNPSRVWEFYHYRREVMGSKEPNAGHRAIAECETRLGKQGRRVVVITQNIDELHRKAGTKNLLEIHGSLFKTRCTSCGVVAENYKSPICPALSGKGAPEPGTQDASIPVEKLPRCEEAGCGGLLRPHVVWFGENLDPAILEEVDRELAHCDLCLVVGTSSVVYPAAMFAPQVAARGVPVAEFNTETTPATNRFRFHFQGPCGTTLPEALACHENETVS
Statin myotox sup: suppressors of simvastatin-induced myotoxicity in C2C12 myotubes. ATP luminescence, 48 h; scaled: DMSO 0, geranylgeraniol control 100. 0.78% of 330,000 active. AID 602340. rescue of ATP level, % at 7.49 µM;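 active = mean ATP rescue above about 67%, or every replicate alone reaching that limit, limit read from the data, passing the limit was not always enough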;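 note: myotubes were challenged with 10 µM simvastatin during compound exposure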
FGF22 binding: shifts melting point of recombinant human FGF22; Q9HCT0; activity (Tm shift, normalised), % at 9.99 µM; AID 651658; 1.5% of 340,000 active; recombinant FGF22 thermal shift, SYPRO orange fluorescence; percent of sucrose octasulfate shift, DMSO zero;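 active = mean Tm shift, scaled 0 neutral to 100 positive control, at about 1.3% or above, every replicate too, limit read from the data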
Target sequence (Q9HCT0 whole entry, looked up): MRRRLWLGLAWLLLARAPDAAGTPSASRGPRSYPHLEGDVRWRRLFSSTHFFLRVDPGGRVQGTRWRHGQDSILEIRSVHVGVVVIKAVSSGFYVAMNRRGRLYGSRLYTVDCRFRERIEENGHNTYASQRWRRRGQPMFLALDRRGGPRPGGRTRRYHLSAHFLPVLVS
Numbers without * were called inactive; / = not tested or not shown.

SMILES	E-sel inducer	FN deposition inh	rRNA inh HTS	SIRT5 block	Statin myotox sup	FGF22 binding
C=CCNC(=O)c1cccn1-c1ccsc1C(=O)OC	/	/	/	/	90.6*	/
COc1ccc(S(=O)(=O)Nc2ccc3c(c2)C(=O)N([C@H](C)CO)C[C@H](C)[C@H](CN(C)C(=O)CCCN(C)C)OCCCC[C@@H](C)O3)cc1	-0.2	/	1.8	-8.9	11.3	0.0
O=C(C[C@H]1CC[C@@H]2[C@H](COC[C@@H](O)CN2C(=O)c2cccnc2)O1)Nc1ccc(-c2ccccc2)cc1	0.6	0.9	-2.2	/	-10.6	0.0
CCO[C@H]1OC(C(=O)O)=C[C@@H](C(C)(C)C)[C@@H]1CCCO	0.1	8.4	5.0	22.8*	7.0	-0.1
O=C(C1CC1)N1CC2(C1)[C@H](c1ccccc1)[C@H](CO)N2Cc1ccccc1F	-0.1	-4.7	-6.5	1.5	/	0.0
O=S(=O)(Nc1ccc(Cl)cn1)c1ccc(Cl)cc1	-0.1	-1.7	6.0	6.2	/	0.6
CC1=C(C(=O)N(C(C)C)C(C)C)CC(CC(=O)NCc2ccco2)C(=O)N1Cc1ccccc1 (centres undefined)	0.0	3.3	-0.6	-2.8	9.8	0.0
O=C(Nc1ccc(F)cc1)N1CC(=O)N2[C@@H](CO)[C@H](c3ccc(C#Cc4cccnc4)cc3)[C@@H]2C1	0.0	-1.9	-2.2	-0.8	/	/
COc1ccccc1C1Nc2ccccc2NC2=C1C(=O)CC(C)(C)C2 (centres undefined)	0.0	-1.8	13.7	4.8	14.5	0.2
O=C(COc1ccccc1)NCC(c1ccco1)N1CCN(c2ccc(F)cc2)CC1 (centres undefined)	/	3.1	-14.4	18.5*	/	-0.1
Nc1nc(SCC(=O)Nc2ccc(Cl)cc2)[nH]c(=O)c1-c1ccccc1	-2.9	-0.8	-3.5	1.4	121.8*	0.1
C[C@H]1CN([C@@H](C)CO)C(=O)Cc2cc(NC(=O)CCCCCC(=O)Nc3ccccc3N)ccc2O[C@@H]1CN(C)Cc1ccc(-c2ccccc2)cc1	0.6	/	-1.7	-1.5	132.8*	-0.2
Cc1cccc(C)c1-n1cccc1/C=C1/C(=N)N2C(=NC1=O)SN=C2S(C)(=O)=O	/	0.4	-56.0	6.3	/	43.7*
CC1CCCCC12NC(=O)N(CC(=O)Nc1ccc(N3CCOCC3)cc1)C2=O (centres undefined)	/	0.3	5.3	16.3*	/	-0.1
CC(=O)Nc1ccc(S(=O)(=O)N2CCCC2C(=O)Nc2ccc3c(c2)OCCO3)cc1 (centres undefined)	/	-14.8	1.6	1.8	-0.3	43.9*
O=C(Nc1cc(S(=O)(=O)N2CCOCC2)ccc1N1CCOCC1)c1ccccc1[N+](=O)[O-]	/	11.6	6.0	-1.1	-13.9	0.1
COc1ccccc1/C=C/C=N/NC(=O)CCn1cnc2ccccc21	0.5	-8.8	-35.3*	2.2	/	0.0
CO[C@H]1CN(C)C(=O)c2cc(NC(=O)C3CC3)ccc2OC[C@@H](C)N(Cc2nccs2)C[C@@H]1C	0.2	6.8	-2.1	2.0	-0.4	0.1
CC(Nc1ccccc1N1CCCCC1)C(=O)N1CCc2ccccc21 (centres undefined)	0.7	1.0	-3.1	-4.4	-10.3	42.9*
O=S(=O)(Nc1ccn(-c2ccccc2)n1)c1ccc(Br)cc1	/	/	-45.9*	-6.5	-8.8	0.5
CN(c1ccccc1)S(=O)(=O)c1cccc(NC(=O)COc2ccccc2)c1	3.0	-4.0	/	4.9	0.8	-0.2
COC(=O)CN1C(=S)N(c2ccc(Cl)cc2)C(=O)C1CC(=O)Nc1ccccc1 (centres undefined)	/	-1.8	-8.0	-2.5	/	0.3
CCN(CC)C(=O)c1nc[nH]c1C(=O)N1CCC(C)CC1	/	-4.2	-2.3	0.0	-9.4	9.1*
COc1ccc(NC(=O)c2cc(-c3cccs3)on2)c(OC)c1	60.0*	2.9	6.5	1.8	-5.4	0.0
COc1ccccc1C(=O)Nc1ccc2c(c1)OC[C@H](C)NC[C@H](C)[C@@H](OC)CN(C)C2=O	0.3	2.9	2.7	2.3	/	/
SMILES	E-sel inducer	FN deposition inh	rRNA inh HTS	SIRT5 block	Statin myotox sup	FGF22 binding
C[C@@H]1CN([C@@H](C)CO)C(=O)c2cc(NC(=O)c3ccncc3)ccc2O[C@@H](C)CCCCO[C@H]1CN(C)C(=O)NC1CCCCC1	-0.1	/	4.6	6.2	/	0.1
CC(C)NC(=O)N1[C@H](CO)[C@@H](c2ccccc2)[C@@H]1CN(C)C(=O)c1ccncc1	-0.2	-1.1	0.0	/	-9.9	/
CCOC(=O)c1ccc(NS(=O)(=O)c2ccc(-c3coc(C)n3)cc2)cc1	/	4.4	1.2	-2.8	92.8*	0.1
CCc1ccc2[nH]c(=O)c(CN(CCN3CCCC3)C(=O)NC3CCCCC3)cc2c1	/	/	/	/	94.6*	/
CCn1nc(C)c(CCC(=O)O)c1C	1.6	-6.3	15.2	1.2	/	42.9*
Cc1nc(-c2ccccn2)sc1C(=O)Nc1ccc(F)cc1	/	-11.3	/	/	-17.0	/
C[C@H]1CN([C@@H](C)CO)C(=O)c2cccc(NC(=O)C3CC3)c2O[C@H]1CN(C)Cc1ccccc1	27.3*	/	8.7	-3.5	-2.6	0.0
C[C@@H]1CCCCO[C@@H](CN(C)C(=O)Nc2cccc3ccccc23)[C@H](C)CN([C@H](C)CO)C(=O)c2cc(NC(=O)c3ccccc3)ccc2O1	/	8.9	2.8	7.5	/	0.1
COc1ccc2c3c([nH]c2c1)[C@H](CO)N(CC1CC1)CC31CN(C(=O)c2cccc(F)c2)C1	-0.4	/	-5.6	/	/	-0.1
CCCC(=O)N1CC2(C1)CN(C(=O)Nc1ccc(F)cc1)[C@@H](CO)c1c2c2ccc(OC)cc2n1C	0.0	/	-1.2	4.2	/	0.1
CCCC#Cc1cnc2c(c1)C(=O)N([C@@H](C)CO)C[C@H](C)[C@@H](CN(C)C(=O)CCN1CCCCC1)O2	0.6	-2.4	4.5	-1.9	11.3	-0.1
CCc1nc(N2CCC3(CC2)OCCO3)c2nnn(Cc3ccccc3)c2n1	1.6	14.5	-28.1	-0.2	12.8	0.2
CCOc1cc(C)c(Cl)cc1S(=O)(=O)N1CCCC1	/	/	/	/	80.8*	/
Cc1oc(C(=O)O)cc1COc1cccc2cccnc12	/	/	/	/	123.6*	/
CC(C)NC(=O)Nc1cccc2c1O[C@H](CN(C)C(=O)NC(C)C)[C@@H](C)CN([C@@H](C)CO)C2=O	0.0	/	-2.0	-3.1	1.7	0.0
O=C(Nc1ccc(Br)cc1F)c1ccc2c(c1)OCCO2	/	0.0	0.9	0.2	-51.3	-0.2
O=C(Nc1ccccc1F)N1CC(=O)N2[C@@H](CO)[C@H](c3ccc(C#Cc4ccccc4)cc3)[C@@H]2C1	-0.1	/	-26.2	2.6	/	/
COc1cccc(/C=N/NC(=O)c2cc(-c3cccn3C)n[nH]2)c1O	2.9	7.5	-36.5*	0.7	/	1.3
CO[C@H]1CN(C)C(=O)c2cc(NC(=O)C3CCCC3)ccc2OC[C@@H](C)N(CCC(F)(F)F)C[C@H]1C	-0.1	-1.9	-1.8	-1.7	-0.2	-0.2
Cc1noc(C)c1NC(=O)Nc1ccc2c(c1)C(=O)N([C@@H](C)CO)C[C@@H](C)[C@@H](CN(C)C(=O)NC(C)C)O2	0.0	-3.5	0.5	0.9	26.0	0.1

Bioassay records from PubChem.
